To fix the notation:
B1: tRNA (parent)
chain: GUUCCGUUGGCGUAAUGGUAACGCGUCUCCCUCCUAAGGAGAAGACUGCGGGUUCGAGUCCCGUACGGAACG

Results on 167 variants are retold here after the RNAGym collection of RNA variant scans (doi:10.1126/science.aae0568).

Fewer inactive variants are shown than the library holds. A value given as a limit tells only on which side of the number the result lay.

Variants of B1 are the subject of this data set. The data set is described as follows: yeast fitness relative to wild type (ratio to wild type); higher = fitter; tRNA-Arg(CCU), competitive growth, 37 C, YPD. The method in brief: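 The tRNA-Arg(CCU) gene variants were made by chemical synthesis with a 3% per-site mutation rate at 69 sites and inserted at the native genomic locus of Saccharomyces cerevisiae. After pooling, the strains were competed in YPD at 37°C for 24 hours in six parallel replicates. Gene amplicons from the start population and each end population were read by 100-nucleotide paired-end sequencing, and Darwinian fitness relative to wild type was taken from genotype frequency changes. Genotypes needed ≥ 100 starting reads, and estimates < 0.5 were set to 0.5.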
For the variant C5G A14U A36C C61G C62A A69C, the yeast fitness is not above 0.5.
Turning to C5G C30U G67C, the yeast fitness stood at 0.938.
With C5G C11G A40G C60G the figure was 0.588; with C5A U35C, 0.869.
The result for C5G C11G A20C C33U C34U reads not above 0.5.
With C5G A14G A21U A57U, the yeast fitness was not above 0.5.
On to C5G C30U U47A G51A A57G, for which the yeast fitness is not above 0.5.
In the case of C5G C11U A14G G25C C29G, the yeast fitness is not above 0.5.
On to C5G C22A C31U G50U C60U, for which the yeast fitness was not above 0.5.
As to C5A U16C A21C C33U A40G A43U U54G C62G, the yeast fitness is not above 0.5.
Take C5G C27U G51A: the yeast fitness was not above 0.5.
With C5G C30A A40G A70U the figure was not above 0.5; with C5G C24G C30G C31U U35A A36U G44A G63C, 0.966.
Turning to C5A U53G C60A, the yeast fitness was not above 0.5.
For C5A U19C, the yeast fitness came out at 1.08.
With C5G C11U the figure was 0.886; with C5G C11G, 0.614.
The result for C5G C22U A37G G50C reads not above 0.5; that for C5A U32C A36C G51A, 0.59; that for C5G A65U, 0.796.
For the variant C5G C29U C66U, the yeast fitness was 0.57.
With C5G C33G A40U the figure was not above 0.5.
C5G C29A G52A: the yeast fitness was determined as 0.695.
The result for C5A U47C reads 0.85.
For C5G C11U C34A U47A, the yeast fitness was 0.528.
The result for C5G C24U A45G reads 0.799; that for C5G C22U U26G U32A U35A A69C, not above 0.5; that for C5G A40C C49U, not above 0.5.
For the variant C5A U16G C27U C29U A36U G41A C49U C66U, the yeast fitness was not above 0.5.
The result for C5G A70C reads 0.905.
As for C5G A70U, the yeast fitness turned out to be 0.812.
The result for C5A U16A A45G G50A C61U reads not above 0.5; that for C5G A14G, 0.999; that for C5G A21C A45G G68A, not above 0.5.
With C5G A37C A57U, the yeast fitness was not above 0.5.
With C5G C11A A20G U28C C33U A70C the figure was not above 0.5; with C5G A21G U32C A65U G68A, 0.507; with C5G A20G A36G C66A, not above 0.5.
With C5G C22U C29G the figure was 0.659; with C5G A14U G18A A21U A42G, 0.646; with C5G A14U A37U A45C C62U, not above 0.5.
Regarding C5G C29A U53C C62A G67A, the yeast fitness is not above 0.5.
The result for C5A U19C G50A C55A C66A reads not above 0.5.
C5G C22U U28G: the yeast fitness was not above 0.5.
The result for C5G A15U C61U reads not above 0.5.
As for C5A U19C C34G C55A U64G A69C, the yeast fitness was found to be 0.598.
With C5G A14U C30A C62A, the yeast fitness was not above 0.5.
Regarding C5G A14U G67A A69G, the yeast fitness was 0.503.
The result for C5G C22A U26C C33G G63A reads not above 0.5; that for C5G A45C A57U, not above 0.5.
For C5G A15U C49U A57U C61A, the yeast fitness was found to be 0.663.
As for C5G C31G A42U, the yeast fitness is 0.623.
With C5G A42U G63A the figure was 0.531.
For the variant C5G A43G G67U, the yeast fitness was 0.543.
The result for C5A U13C G18A C31G C46U reads not above 0.5; that for C5G A15U C46U A70G, not above 0.5.
In the case of C5G C27G C55G, the yeast fitness is not above 0.5.
Turning to C5G C27U G41C, the yeast fitness was not above 0.5.
The result for C5G A20C G48A reads not above 0.5.
With C5A U16A A43G U59A C61A the figure was not above 0.5.
For C5G A15G A21G G25C C33U, the yeast fitness was not above 0.5.
In the case of C5G C22U C31G C60A, the yeast fitness was not above 0.5.
On to C5G C22G A36C, for which the yeast fitness is not above 0.5.
Turning to C5G A15U U35A G50A U54G, the yeast fitness was not above 0.5.
As to C5A U16A G39A A45G G50A, the yeast fitness is not above 0.5.
As for C5G A14C G23C G38A G58C G63A A70G, the yeast fitness was not above 0.5.
The result for C5G C22G G39C A57U reads 0.723; that for C5G A20G C55G, 0.538.
For the variant C5A U28A C31U G51C, the yeast fitness was not above 0.5.
For the variant C5A U19G C31G U53A, the yeast fitness amounted to 0.775.
Regarding C5G C11G A20C C33U C34U C61G, the yeast fitness was 0.529.
The result for C5G C30G C33G A37U C61G reads not above 0.5.
C5A U26A A43U A65U: the yeast fitness was not above 0.5.
The result for C5A U19A G38C reads not above 0.5.
Turning to C5G A37C A42U, the yeast fitness is 0.533.
In the case of C5A U35C G44A G48C C55G A70C, the yeast fitness was not above 0.5.
The result for C5G A15U reads 0.747; that for C5G A15C, 0.626; that for C5G A15U G50A A69U, not above 0.5.
Take C5A U35C G44A G48C C55G C66U A70U: the yeast fitness is 0.558.
The result for C5G A45U A57U reads 0.565.
Turning to C5G C29U A40G A57G, the yeast fitness was not above 0.5.
The result for C5A U35G A42C A69C reads 0.588; that for C5G A15C G18C C49U U64A A69U, not above 0.5; that for C5G C27U G41C A57C, 0.565.
For C5G A14U G18A A21U A42C G48C, the yeast fitness was not above 0.5.
Regarding C5G A43C G52C, the yeast fitness was not above 0.5.
The result for C5G C27U G44C G48C reads not above 0.5.
Consider C5A U26A G51C C61G, for which the yeast fitness was not above 0.5.
On to C5G C34A G39C G52A G58A, for which the yeast fitness is 0.532.
With C5G C30A the figure was 0.736; with C5G C11A A14G G25C C29G G56C A57C, not above 0.5.
Regarding C5G A37C A43G A45U G51C C62G, the yeast fitness was not above 0.5.
With C5G C27U C49A U54C C60G the figure was not above 0.5.
With C5G A15U C30A C31A C66G the figure was not above 0.5; with C5G C22A U26C C33G, 0.564; with C5A U16C C22U G63A, 0.553.
In the case of C5G C11G A21C G67C, the yeast fitness is not above 0.5.
Take C5G A21G U26C C49A U54C A65G: the yeast fitness is not above 0.5.
C5G A45C U64G: the yeast fitness is not above 0.5.
Turning to C5A U13G C24G C31A C62U C66U, the yeast fitness was not above 0.5.
For C5G A40G, the yeast fitness was found to be 0.755.
The result for C5G A40U reads 0.876.
With C5A U13G C24G C31A C62G U64A the figure was not above 0.5; with C5A U16C C30A A45U G50C G63A, not above 0.5.
The result for C5G C11A A15G G18A C30G G68A reads not above 0.5; that for C5G C34A C49U, not above 0.5; that for C5G A15G U54A C55G, not above 0.5.
On to C5A U19C C22G C24A G39C A45C, for which the yeast fitness came out at 0.596.
With C5G C24G C49U G58A G63A the figure was not above 0.5; with C5G C22G C62A, 0.509; with C5G C30G C66A, not above 0.5.
With C5G C24G G50A C60U A69U the figure was not above 0.5.
The result for C5G A42U reads 0.683.
Take C5G A42C: the yeast fitness came to 0.814.
With C5G A20C U28C C29A A36U A40U C49G G63C A70U, the yeast fitness is 0.579.
The result for C5G A14U G18A A21U A42G G68A reads 0.522.
With C5G A21U C29A U64C the figure was not above 0.5; with C5G C22G C55A A65U, 0.63; with C5G C33A U64A, not above 0.5.
As to C5A U26A C66A, the yeast fitness is not above 0.5.
With C5G C31A A36C A43C C55G the figure was 1.06; with C5A U54C C61U C62U A69U, 0.546; with C5G C30U A40G C55U, not above 0.5.
In the case of C5A U35G U47C C61G, the yeast fitness was not above 0.5.
Consider C5G A14C G18A A21G A36U A45U, for which the yeast fitness is not above 0.5.
The result for C5G A14G A36U G67A reads not above 0.5; that for C5G A45U C62U, 0.725; that for C5G C11A U16A A21U G67A, not above 0.5.
Consider C5G C24U C46A G68U, for which the yeast fitness is not above 0.5.
In the case of C5G A14G G17A U32C G56C C60G, the yeast fitness amounted to 0.554.
As for C5G C29U A37G A65G, the yeast fitness was not above 0.5.
For C5G A20U G51C C61G A65U A70C, the yeast fitness amounted to 0.565.
With C5G A14U C24G A70U, the yeast fitness was not above 0.5.
Consider C5G A14C A20G C29A C31G U54A, for which the yeast fitness is not above 0.5.
The result for C5G A21U reads 0.731; that for C5G A42U G68A, 0.582.
On to C5A U64C, for which the yeast fitness amounted to 0.96.
The result for C5A U64A reads 0.766.
As for C5G C31A C66G, the yeast fitness was not above 0.5.
As for C5G A37G C46G, the yeast fitness was found to be 0.598.
Take C5G C29G C66A: the yeast fitness is not above 0.5.
As for C5G A21G U32C U47A G68A, the yeast fitness was not above 0.5.
For the variant C5G C11A U19C A20C C33A C61G, the yeast fitness was found to be 0.676.
With C5G C22U A36C A42G, the yeast fitness was not above 0.5.
With C5G C31U C49G the figure was 0.576.
With C5G C34G C61A the figure was not above 0.5; with C5G A14C C31G G56A A70U, not above 0.5; with C5G A14C G18A A43G A45C C46U, 0.579.
The result for C5G C22A U26C C33G U64A G67C reads 0.544; that for C5G C27G C33U G56A U64C A69U, not above 0.5; that for C5G A14U G25A G56A G67A, not above 0.5.
For C5G A21G G41A G67A, the yeast fitness is not above 0.5.
As for C5G C29U A37U G38C, the yeast fitness is not above 0.5.
With C5G C27G C29U A45G C49A C66U the figure was not above 0.5.
With C5G A14C G38C G39A A43C C60G A65C, the yeast fitness was not above 0.5.
The result for C5G A36C A42G reads not above 0.5; that for C5G A21G U32C A69C, not above 0.5; that for C5G A20C G23A U54A, not above 0.5.
With C5G A14C U28A C31A A45U C49A C66U the figure was not above 0.5; with C5G A21C U32C G39A A57U U59C, not above 0.5; with C5G C30G G67A A70U, not above 0.5.
With C5G C30A A36G A45C A69U the figure was not above 0.5; with C5A U59G, 0.746; with C5A U59C, 0.807.
As for C5G C29G U32A A37U, the yeast fitness is not above 0.5.
Take C5G C22A G25A A37U: the yeast fitness came out at 0.596.
